Screening results deposited in PubChem by several laboratories.
Rce1 inhib: yeast Rce1p protease inhibitors, primary screen, biochemical, fluorescence, cell-free homogeneous | 290,000 compounds, 0.27% hits | calls only | yeast membranes, quenched prenylated peptide cleavage fluorescence | CAAX prenyl protease 2 (Saccharomyces cerevisiae (strain ATCC 204508 / S288c)), Q03530;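 active = fall in fluorescence gain of 50% or more versus controls, with final raw signal at or below 3038400; inconclusive = same 50% fall but final raw signal above 3038400; inactive = fall in fluorescence gain under 50%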
T cell modulator: modulators of CD8 T cell-vesicle binding, primary screen, mouse 2C CD8+ T cells, flow cytometry; 2C CD8+ T cell-vesicle binding; stronger effect = lower value; response (vesicle binding), % at 7 µM; 330,000 compounds, 0.068% hits; AID 2052, 2009;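 active = response, share of CD8 T cells binding vesicles, and their 90th percentile fluorescence all below set limits, cut at about 80% in these data, passing the limit was not always enough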;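 also: values below 100% mean blocked vesicle binding to the CD8+ T cells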
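Assay system – 2C mouse CD8+ T cells · Also added – QL9-loaded Drosophila micro-vesicles · Timing – Cell–vesicle co-incubation 1.5 h at 37 °C, staining 20 min on ice · Signal – flow cytometry of vesicle-bound cells · Measure – percent CD8+ FL2 mean versus row control · Controls – Peptide-free naked vesicles (low) and QL9 vesicles with 0.7% DMSO vehicle (high)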
SKN-1 block: suppressors of acrylamide-induced Pgst-4::GFP reporter in worms, primary screen, SKN-1 inhibitor project, whole organism, uHTS, GFP/RFP fluorescence ratio, strain VP596; C. elegans VP596 Pgst-4::GFP/RFP ratio, 24 h; inhibition, % at 21.8 µM; 360,000 compounds, 0.49% hits;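 active = interference check ratio from 0.5 to 1.5 plus GFP to RFP signal ratio inhibition reaching or exceeding a fixed threshold, cut at about 30% in these data, passing the limit was not always enough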
Rin1 Abl inh: inhibitors of Rin1-Abl protein binding, primary screen, biochemical, TR-FRET | 360,000 compounds, 0.4% hits | inhibition, % at 7.35 µM | AID 588664, 2011; in the data active = inhibition above about 5%, passing the limit was not always enough
GRK2 inh: compounds blocking aptamer binding on GRK2 – biochemical, human GRK2, bead flow cytometry, HTS, primary screen. Beta-adrenergic receptor kinase 1 (Homo sapiens), P25098. FAM-aptamer displacement from GRK2. inhibition of aptamer binding, % at 10 µM. 330,000 compounds, 0.59% hits. AID 488847, 2010;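 active = inhibition of aptamer binding above 40%, roughly 3 SD of noise, on plates passing a quality check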;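 also: median bead fluorescence of bound FAM aptamer so fluorescent compounds give negative values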
Myeloid diff MLP: induction of myeloid progenitor differentiation, primary screen, cell-based, flow cytometry, MLPCN library | ER-HoxA9 myeloid progenitors, lysozyme-GFP differentiation | calls only at 10 µM | 360,000 compounds, 1% hits | AID 624256, 2012;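 active = normalized GFP-positive differentiation at or above the plate's own cutoff, the solvent-only control mean plus 3 SD; inconclusive = no clear call, values can overlap the other calls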;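 also: cells exposed to compound for four days before flow analysis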
Numbers stand for hits; – = inactive; ? = inconclusive; · = no result given; + = active, no number. Sampled rows, rich in hits. Any-hit rate of the full collection: about 2.6%.

SMILES	Rce1 inhib	T cell modulator	SKN-1 block	Rin1 Abl inh	GRK2 inh	Myeloid diff MLP
N#CC1c2ccccc2-n2nncc2CN1Cc1cc(Cl)cc(Cl)c1 (stereo not given)	·	·	–	–	·	?
COCCCn1c(N)c(C(=O)NCc2ccco2)c2nc3ccccc3nc21	+	–	·	·	–	·
CCCCN1C(=O)/C(=C/c2ccc(N(C)C)cc2)C(=O)N(Cc2ccco2)C1=O	–	–	40	–	–	–
CC12C=CC(=O)CC1CCC1C2CCC2(C)C(O)C(O)CC12 (stereo not given)	·	·	–	–	·	–
CCN(CC)c1ccc(/C=C2/C(=O)NC(=O)N(CC3CCCO3)C2=O)cc1 (stereo not given)	–	–	–	–	–	–
CCCN(CCC)C(=O)Cc1c(-c2ccc(Cl)cc2)nc2c(Cl)cc(Cl)cn12	·	–	–	–	–	–
CCOc1cc(-c2nc3c(C)cccn3c2NCC2CCCO2)ccc1O (stereo not given)	+	–	–	–	–	–
CCN(CC)c1ccc(/C=C2\C(=O)NC(=O)N(Cc3ccco3)C2=O)cc1	–	–	48	–	–	–
N#CC(C#N)=Cc1ccc(O)c(O)c1	·	–	–	–	–	–
COc1ccc(CN2Cc3cnnn3-c3ccccc3C2c2ccccc2)cc1 (stereo not given)	·	·	–	–	·	+
O=C(COc1ccccc1)c1cn(Cc2ccccc2)c2ccccc12	–	–	–	–	–	+
COc1ccc(CN2Cc3cnnn3-c3ccccc3C2C#N)cc1 (stereo not given)	·	·	–	–	·	?
COC(=O)C1=C(c2ccc(OCc3ccccc3)cc2)C[C@@H]2CC[C@H]1N2C(=O)NCc1ccccc1C(F)(F)F	·	·	–	–	·	–
Cc1ccc(-c2nc3ccc(C)cn3c2CC(=O)N(C)C)cc1	+	–	–	–	–	–
CC(=O)OCC12CC(OC(=O)CC(C)C)C(C)=CC1OC1C(O)C(OC(C)=O)C2(C)C12CO2 (stereo not given)	·	·	–	–	·	·
Clc1cccc(N2Cc3cc(-c4ccccc4)ccc3-n3nncc3C2)c1	·	·	–	–	·	–
O=C1NC(=O)N(c2ccccc2)C(=O)/C1=C\c1ccc([N+](=O)[O-])o1	–	–	·	·	93	·
CN(C)[C@@H]1C(=O)C(C(N)=O)=C(O)[C@@]2(O)C(=O)C3=C(O)c4c(O)cccc4[C@@](C)(O)[C@H]3C[C@@H]12	–	–	·	·	42	·
CCOc1ccc(NC(=O)N2C[C@H]3C[C@@H](C2)c2cccc(=O)n2C3)cc1	–	–	–	–	–	–
CC1=C2CCC3C(CCC4=CC(=O)CCC43C)C2CC1 (stereo not given)	·	·	–	–	·	–
CC(C)(C)c1cc(C=C(C#N)C#N)cc(C(C)(C)C)c1O	·	–	42	–	–	?
CN(C)C1C(=O)C(C(N)=O)=C(O)C2(O)C(=O)C3=C(O)c4c(O)cccc4C(C)(O)C3CC12 (stereo not given)	–	–	–	–	–	–
Cc1cc(Br)cn2c(CC(=O)N3CCCCC3)c(-c3ccc(F)cc3)nc12	·	·	–	·	·	–
c1ccc(CCCN2CCN(CCOC(c3ccccc3)c3ccccc3)CC2)cc1	+	–	–	–	–	–
CC(C)N=C(NC(C)C)N1CC1	·	·	–	–	·	–
SMILES	Rce1 inhib	T cell modulator	SKN-1 block	Rin1 Abl inh	GRK2 inh	Myeloid diff MLP
CN(C)C1CCc2[nH]c3c(F)cc(F)cc3c2C1 (stereo not given)	·	·	–	–	·	–
Oc1ccc(CCNCc2cc3c(cc2Br)OCO3)cc1	·	·	–	–	·	–
COc1cc(N2CCOCC2)ccc1/C=C1\C(=O)NC(=O)N(C2CCCCC2)C1=O	–	–	50	–	–	–
O=C(Cc1cccs1)N1Cc2ccccc2-n2nncc2C1	·	·	–	–	·	–
CC(C)N1CC=C(c2c[nH]c3ccccc23)CC1	–	–	–	–	–	+
Cc1ccc2c(c1)C1C[N+](C)(CC(=O)c3ccc(Cl)cc3Cl)CCC1N2C(=O)c1ccc(F)cc1 (stereo not given)	·	–	–	–	–	–
